AI-2 QS mod: Vibrio harveyi AI-2 quorum sensing modulators, primary screen, JMH597 strain, luminescence/OD600 ratio | Vibrio harveyi JMH597 AI-2 luminescence/OD600 ratio, 9 h; stronger effect = lower value; strain lacks LuxN and CqsS sensors; 0 = neutral-control median | activity change, % at 7.5 µM | hit rate 0.4% among 300,000; in the data active = activity change below about -75%, passing the limit was not always enough;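 note: luminescence divided by OD600 gain over 9 h not by final OD600 alone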
MC4R antagonist: MC4R antagonists of cAMP signaling, primary screen, cell-based, TR-FRET, antagonist arm of biased-ligand search. Melanocortin receptor 4 (Homo sapiens), P32245. MC4R-expressing cells, MTII-stimulated cAMP, LANCE TR-FRET. inhibition, % at 6.5 µM. hit rate 0.48% among 360,000;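 active = inhibition above its plate's cutoff, the mean of tested wells on that plate plus 3 SD, cut at about 29% in these data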;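 note: 0% = Melanotan II alone and 100% = Melanotan II plus saturating MCL0020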
Target sequence (P32245 whole entry, looked up): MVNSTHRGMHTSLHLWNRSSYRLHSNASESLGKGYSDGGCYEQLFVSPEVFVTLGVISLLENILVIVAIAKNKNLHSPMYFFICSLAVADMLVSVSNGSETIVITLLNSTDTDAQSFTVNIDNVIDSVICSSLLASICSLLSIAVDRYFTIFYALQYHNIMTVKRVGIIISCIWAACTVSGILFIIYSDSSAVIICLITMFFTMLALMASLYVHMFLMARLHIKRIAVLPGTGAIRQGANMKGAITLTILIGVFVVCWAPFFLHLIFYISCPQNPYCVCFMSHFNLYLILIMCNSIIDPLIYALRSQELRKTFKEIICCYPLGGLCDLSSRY
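System – human MC4R-expressing U2OS cells · Also added – Melanotan II · Dosing – one concentration, 6.5 µM nominal · Timing – 30-min compound, 1-h challenge, 1-h detection, room temperature · Measured by – Eu-cAMP/anti-cAMP TR-FRET, emission 671 nm · Replicates – singlicate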
MC4R ag barr: MC4R agonists recruiting beta-arrestin, primary screen, cell-based, luminescence, agonist arm of biased-ligand search. U2OS MC4R beta-arrestin complementation; percent of melanotan II response, DMSO zero. Melanocortin receptor 4 (Homo sapiens), P32245. activation, % at 8.9 µM. hit rate 0.98% among 360,000. AID 540308, 2011;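 active = activation above a per-plate cutoff, the mean activation of sample wells on that plate plus 3 SD, cut at about 8% in these data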
NTR1 ag: agonists of human NTR1, primary screen, imaging, U2OS cells, beta-arrestin-GFP, high content; activation, % at 20 µM; AID 493036, 2011; Neurotensin receptor type 1 (Homo sapiens), P30989; hit rate 0.17% among 330,000; NTR1-U2OS beta-arrestin-GFP spot imaging, agonist mode;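 active = activation at or above 40% of the spot to cytoplasm intensity ratio, with at least 20 cells analyzed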;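 note: 0% = DMSO without peptide and 100% = 100 nM NTR1 peptide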
MC4R barr conf: MC4R beta-arrestin agonists, retest, confirmation, cell-based, luminescence, U2OS | hit rate 31% among 2,400 | activation, % at 8.9 µM | U2OS MC4R beta-arrestin recruitment; scaled DMSO 0%, Melanotan II 100% | shares compounds with MC4R ag barr;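 active = mean activation across replicates above the hit cutoff set in the earlier primary screen, cut at about 8% in these data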
MOR-DOR barr ag: agonists of MOR-DOR heterodimerization, counter-screen for MC4R biased agonist project, cell-based, luminescence | shares compounds with MC4R ag barr | U2OS PathHunter beta-arrestin, beta-gal luminescence; percent of deltorphin B response, DMSO zero | activation, % at 9.2 µM | hit rate 5.8% among 2,400;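 active = mean activation across replicates exceeds the hit threshold derived in the earlier primary screen, cut at about 18% in these data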;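 note: 100% = deltorphin B at 0.9 µM final and 0% = DMSO alone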
* = called active by the depositor; . = no result shown. Sampled rows, rich in hits. Any-hit rate of the full collection: about 1.8%.

SMILES	AI-2 QS mod	MC4R antagonist	MC4R ag barr	NTR1 ag	MC4R barr conf	MOR-DOR barr ag
COc1ccccc1-c1cc(NC(C)=O)c2ncc(-c3ccccc3)n2c1	.	13	16*	.	18*	3
NC(CCc1ccccc1)c1csc(NC(=O)Nc2ccccc2Oc2ccccc2)n1 (stereo not given)	.	12	18*	.	4	25*
CC(=O)Nc1ccc(C(=O)CSc2cc(C)c3cccc(C)c3n2)cc1	11	-4	28*	17	3	4
COc1nc(N)nc2nc[nH]c12	28	8	0	2	.	.
CC(=O)c1nn(-c2ccccc2)cc1C(=O)c1cccc(Br)c1	12	0	9.8*	-2	12*	5
COc1ccc2cc(C(=O)N3CCC(Cc4ccccc4)CC3)[nH]c2c1	-4	7	10*	3	8	4
O=C(NCc1nnc(SCC(=O)N2CCOCC2)o1)c1c(F)cccc1F	3	-3	-4	2	.	.
CCCCCCc1cc2cc(C(=O)OCC)c(=O)oc2cc1O	11	0	1	18	.	.
Cc1ccccc1-c1nnn(Cc2cccc(S(=O)(=O)N3CCOCC3)c2)n1	.	13	-2	2	.	.
COc1ccc(CCNC(=O)CSc2nnc(CNC(=O)c3c(F)cccc3Cl)o2)cc1OC	27	0	-2	1	.	.
O=C(Nn1cnc2ccccc2c1=O)c1c(F)cccc1F	7	7	0	-1	.	.
Cc1ccc(S(=O)(=O)N2CCN(CCOc3cccc(C)c3)CC2)cc1	.	-1	4	-2	.	.
CC(=O)Nc1nnc(S(=O)(=O)N2CCN(c3ccc([N+](=O)[O-])cc3Cl)CC2)s1	19	10	0	1	.	.
COc1ccc(C(=O)OCC(=O)NC(=O)Nc2ccccc2F)c(OC)c1	.	-8	25*	-1	2	15
O=C(OCC(=O)N1CCC(Cc2ccccc2)CC1)c1ccc(CO)cc1	.	4	-1	0	.	.
CC(=O)Nc1cccc(-c2cc(NC(C)=O)c3ncc(-c4ccc(F)cc4)n3c2)c1	.	5	17*	.	11*	1
CCc1ccc(C2CC(c3ccccc3Cl)Nc3nc(N)nn32)cc1 (stereo not given)	2	7	19*	10	14*	4
COc1ccc(/C=N\NC(=O)c2sccc2C)cc1Cn1nc(C)cc1C	19	2	-2	1	.	.
CCCCn1c(N)c(N(CCOC)C(=O)CC(NC(=O)c2ccccc2)c2ccccc2)c(=O)[nH]c1=O (stereo not given)	25	3	-3	0	.	.
COc1ccc(OCc2n(CC(=O)OC3CC(C)CCC3C(C)C)c3ccccc3[n+]2C)cc1 (stereo not given)	38	-6	38*	28	11*	9
CCOC(=O)C1=CNS(=O)(=O)NC1c1ccc(C[C@H](NC(=O)CNC(=O)CCc2ccccc2)C(N)=O)cc1 (stereo not given in full)	.	7	0	1	.	.
Cc1ccc(S(=O)(=O)N2CCN(C(=O)COC(=O)C3CCC3)CC2)cc1	6	1	0	0	.	.
COc1ccccc1NC(=O)Nc1cc(C(C)C)ccc1C	11	-4	19*	-2	-1	8
O=C(NC(c1ccc(F)cc1)c1ccc2ccccc2n1)C1CCN(CCOc2ccc(Cl)cc2Cl)CC1 (stereo not given)	.	6	18*	.	12*	7
CCCCCc1ccc(OCCC[n+]2ccccc2)c(CCCCC)c1	9	18	15*	13	4	8
SMILES	AI-2 QS mod	MC4R antagonist	MC4R ag barr	NTR1 ag	MC4R barr conf	MOR-DOR barr ag
O=C(CCN1C(=O)/C(=C/c2ccccc2F)SC1=S)N[C@@H](CO)Cc1ccccc1	12	7	11*	11	-3	5
COC(=O)c1ccc(C2C(Oc3ccccc3)C(=O)N2CCc2ccc(F)cc2)cc1 (stereo not given)	12	11	20*	15	3	5
COc1ccccc1N1CCN(S(=O)(=O)c2ccc(-c3ccc(=O)[nH]n3)o2)CC1	17	0	-3	2	.	.
O=C(Nc1cc(F)cc(F)c1)c1ccc(NCCc2ccccc2)c([N+](=O)[O-])c1	22	-4	10*	0	-1	5
COc1cccc(N2CCN(c3ccc4nnc(CCC(=O)Nc5ccc(OC)c(OC)c5)n4n3)CC2)c1	14	0	-1	1	.	.
COc1cccc(-c2cnc3c(NC(C)=O)cc(-c4ccccc4OC)cn23)c1	.	19	22*	.	15*	2
CCCc1cc(=O)oc2cc(C)cc(OCC(=O)N3CCC(C(=O)O)CC3)c12	19	7	-1	-2	.	.
O=C(/C=C/c1cc(Br)ccc1F)OCC(=O)N1CCCC1	.	-3	0	3	.	.
CC1Cc2nc(SCC(=O)NCC3CCCO3)n(C)c(=O)c2S1 (stereo not given)	19	-5	-3	-1	.	.
O=S(=O)(NCc1ccccc1)c1ccc(S(=O)(=O)N(Cc2ccccn2)Cc2ccco2)cc1	-4	2	10*	4	6	4
Cc1ccc(C(C)C)c(OCCNC(=O)c2ccccc2O)c1	6	4	13*	2	3	11
CCOC(=O)c1cccc(Nc2nc(-c3cccnc3)nc3ccccc23)c1	21	5	12*	27	6	7
O=C(c1cccc(S(=O)(=O)Nc2ccccc2Cl)c1)N1CCN(c2ccccc2O)CC1	.	5	-3	1	.	.
Fc1ccc(CSc2ccc(-c3ccc4c(c3)OCO4)nn2)cc1	17	10	11*	0	2	8
Cc1ccc(N=N/C(=C\O)C(=O)c2ccc(Cl)cc2)cc1	38	-5	2	11	.	.
Cc1ccc(OCC(=O)Oc2cccc(C)c2)cc1	22	-5	1	1	.	.
COc1cc(NC(=O)CSc2nc3ccccc3c(=O)n2C)ccc1NC(=O)c1ccco1	4	20	14*	5	0	17
N#C/C(=C/c1ccc(N2CCCCC2)o1)C(=O)Nc1ccc(Cl)cc1	12	-4	10*	-3	1	6
O=C(COC(=O)c1ccccc1)NCc1ccco1	12	-1	-1	-1	.	.
COc1cc2nc(N3CCNCC3)nc(N)c2cc1OC	20	11	2	7	.	.

Bioassay records from PubChem BioAssay.
